Reference: paper PMC4659844 (Clinical Drug Investigation, 2015)
Read-outs that look alike come from different tables or passages of the source.

Legend:
[1] = cited from earlier work
[2] = system: healthy Japanese subjects; test: Safety and tolerability; assay type: in vivo, human
Summary of the method: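 Double-blind, placebo-controlled single 30-min IV infusion (300 ml, in 5 % dextrose with sterile water) of test compound or placebo. Groups: 500 mg, 5 active/1 placebo; 1000 mg, 10 active/2 placebo. Safety was assessed by physical examination, chemistry, hematology, urinalysis, heart rate, blood pressure, respiratory rate, oral temperature, and monitoring of concomitant medications and adverse events, queried on all study days with non-leading questions.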

[3] = system: cytochrome P450 (CYP); details: background statement, no reference given; cited from earlier work
[4] = system: QTc; details: cited from earlier work
[5] = assay type: in vivo, human; details: for percentage of total exposure (AUC0–∞) after 7 days / percentage of total exposure (AUC0–∞) after 14 days: based on mean partial AUCs
[6] = 500 mg and 1000 mg single IV infusion, range of the two dose means
[7] = 500 mg single IV infusion, healthy Japanese subjects, range of subjects, n = 5
[8] = 1000 mg single IV infusion, healthy Japanese subjects, range of subjects, n = 10

CN[C@H]1C(=O)N[C@@H]2Cc3ccc(cc3)Oc3cc4cc(c3O[C@@H]3O[C@H](C(=O)O)[C@@H](O)[C@H](O)[C@H]3NC(=O)CCCCCCCCC(C)C)Oc3ccc(cc3Cl)[C@@H](O)[C@@H]3NC(=O)[C@H](NC(=O)[C@@H]4NC(=O)[C@@H](NC2=O)c2cc(cc(O)c2Cl)Oc2cc1ccc2O)c1ccc(O)c(c1)-c1c(O[C@H]2O[C@H](CO)[C@@H](O)[C@H](O)[C@@H]2O)cc(O)cc1[C@@H](C(=O)NCCCN(C)C)NC3=O [Dalbavancin]
terminal half-life (t1/2) [1]: 2 weeks | terminal t1/2 ([1]; studies with follow-up periods as long as 70 days): ≤ 372 h | tolerability ([2]; 500 mg and 1000 mg as single 30-min infusions, healthy Japanese subjects): well tolerated | serious adverse events, deaths, discontinuations due to a TEAE ([2]; 500 mg and 1000 mg single IV infusion, healthy Japanese subjects): no serious adverse event occurred | investigator-assessed relation of dizziness to study medication ([2]; 500 mg dose group): unlikely to be related | investigator-assessed relation of dyspepsia to study medication ([2]; 500 mg dose group): not related | investigator-assessed relation of rash and diarrhea to study medication ([2]; 1000 mg dose group): possibly related | subjects with at least one TEAE, percentage ([2]; Dalbavancin 500 mg single IV infusion, N = 5): 40% | subjects with at least one TEAE, percentage ([2]; Dalbavancin 1000 mg single IV infusion, N = 10): 30% | clinical laboratory values (chemistry, hematology, urinalysis) ([2]; any dose group, change from baseline): No clinically relevant, abnormal laboratory values were reported | intensity of TEAEs ([2]; subjects receiving dalbavancin in both dose groups (500 mg, 1000 mg)): mild intensity | CYP oxidative metabolism [3]: does not undergo cytochrome P450 (CYP) oxidative metabolism | substrate, inhibitor or inducer of CYP isozymes [3]: is not a substrate, inhibitor or inducer of any known CYP-isozyme | QTc prolongation [4]: no evidence of QTc prolongation | mean CL across two dose concentrations [5, 6]: 40.5 to 42.2 mL/h | mean Vd across two dose concentrations [5, 6]: 11,301 to 12,182 ml | percentage of total exposure (AUC0–∞) after 7 days ([5]; 500 mg single IV infusion): approximately 47% | percentage of total exposure (AUC0–∞) after 14 days ([5]; 500 mg single IV infusion): ~70% | mean AUC%extrap (percentage of AUC0–∞ obtained by extrapolation) ([5]; 500 mg single IV infusion, healthy Japanese subjects): 9.83% | Vd, range [5, 7]: 11,412–14,205 ml | terminal phase t1/2, range [5, 7]: 182 to 240 h | percentage of total exposure (AUC0–∞) after 7 days ([5]; 1000 mg single IV infusion): approximately 49% | percentage of total exposure (AUC0–∞) after 14 days ([5]; 1000 mg single IV infusion): ~73% | mean AUC%extrap (percentage of AUC0–∞ obtained by extrapolation) ([5]; 1000 mg single IV infusion, healthy Japanese subjects): 8.34% | CL, range [5, 8]: 34.8 to 45.8 mL/h | Vd, range [5, 8]: 8999–13,691 ml | terminal phase t1/2, range [5, 8]: 162 to 220 h
